These results are taken from PubChem BioAssay AID2237 (Johns Hopkins Ion Channel Center, 2010).

The campaign covered roughly 310,000 compounds. About 1,500 (0.48%) were called active. The sample holds actives, similar compounds and a random draw of the others, so the mix is not that of the screen.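 The calls were made as follows: active = B-score above 5 SD of library B-scores, and initial fluorescence ratio not above library mean plus 5 SD; inactive = the rest.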

Short transient receptor potential channel 4 (Mus musculus), sequence (Q9QUQ5 whole entry, looked up): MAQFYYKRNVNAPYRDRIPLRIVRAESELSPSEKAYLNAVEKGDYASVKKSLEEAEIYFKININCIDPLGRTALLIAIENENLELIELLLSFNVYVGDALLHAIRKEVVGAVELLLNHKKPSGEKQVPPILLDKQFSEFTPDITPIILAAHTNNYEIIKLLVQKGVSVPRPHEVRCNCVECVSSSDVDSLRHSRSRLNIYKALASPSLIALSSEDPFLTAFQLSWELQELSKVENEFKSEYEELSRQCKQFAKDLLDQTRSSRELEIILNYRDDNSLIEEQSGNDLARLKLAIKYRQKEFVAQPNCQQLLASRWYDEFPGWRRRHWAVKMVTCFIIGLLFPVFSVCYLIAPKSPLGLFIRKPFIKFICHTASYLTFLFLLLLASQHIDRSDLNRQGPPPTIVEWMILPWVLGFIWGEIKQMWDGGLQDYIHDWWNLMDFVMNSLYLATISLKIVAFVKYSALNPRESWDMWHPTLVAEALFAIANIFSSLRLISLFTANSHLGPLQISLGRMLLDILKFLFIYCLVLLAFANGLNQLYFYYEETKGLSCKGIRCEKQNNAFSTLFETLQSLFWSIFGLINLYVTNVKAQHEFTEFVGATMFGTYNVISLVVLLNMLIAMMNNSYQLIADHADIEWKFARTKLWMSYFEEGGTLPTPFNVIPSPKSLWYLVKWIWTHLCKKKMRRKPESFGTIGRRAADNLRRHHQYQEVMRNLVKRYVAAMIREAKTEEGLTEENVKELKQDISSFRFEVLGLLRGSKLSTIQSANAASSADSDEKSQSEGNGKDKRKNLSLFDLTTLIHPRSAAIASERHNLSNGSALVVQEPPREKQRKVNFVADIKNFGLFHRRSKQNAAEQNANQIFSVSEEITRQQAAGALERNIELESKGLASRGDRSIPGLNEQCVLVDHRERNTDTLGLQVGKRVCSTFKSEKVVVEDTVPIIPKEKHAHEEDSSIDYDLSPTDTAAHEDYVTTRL

The target of this experiment is Short transient receptor potential channel 4 (Mus musculus) (UniProt Q9QUQ5). The experiment can be described thus: TRPC4 cation channel opening, calcium rise – Fluo4 calcium, HEK293 TRPC4beta/mu-opioid cells, primary screen (AID 2237).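 As to B-score: positive B-score marks a calcium rise read as TRPC4 activation.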 The settings on record: Fluo4 calcium fluorescence, at 10 µM; active compounds read high. The gist of the method:
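System – HEK293 cells stably co-expressing mouse TRPC4beta and mu-opioid receptor · Signal – Fluo4 calcium-sensitive dye fluorescence, kinetic, 1 Hz baseline · Benchmarks – buffer (low) and maximal DAMGO (high) · Read-out – B score of integrated fluorescence ratio per well · Incubation – dye loading 45 min room temperature, 110 s kinetic read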
Consider `COc1ccc(Br)cc1CN(C)CC(=O)Nc1cc([N+](=O)[O-])ccc1OC`, for which the B-score result is “inactive”.
The same measure for `O=C(CNC(=O)COc1ccccc1)NCCc1ccccn1`: “inactive”.
As for `CC1(C)C=C2[C@H]3CC[C@@H]4[C@@]5(C)CCC(=O)C(C)(C)[C@@H]5CC[C@@]4(C)[C@]3(C)CC[C@@]2(C(=O)O)CC1`, the B-score entry was “inactive”.
In the case of `O=S(=O)(NCCc1csc(-c2ccccc2)n1)c1cccnc1`, the B-score was 102 (active).
With `CC1=C/C(=N\OS(=O)(=O)c2ccccc2)C=CC1=O`, the B-score result is “inactive”.
As to `COCCN1C(=O)N[C@@H](CCc2ccccc2)[C@H](C(C)=O)[C@H]1C`, the B-score result was “inactive”.
For `CCCc1ccc(OCC(=O)NNC(=S)NC(=O)c2ccco2)cc1`, the B-score is 66 (active).
The same measure for `COc1ccc(/C=N/N(C)C2=NS(=O)(=O)c3ccccc32)cc1OC`: “inactive”.
For `S=c1nc(C23CC4CC(CC(C4)C2)C3)nc2sccn12` the value was “inactive”.
Turning to `CCCN(CCC)CCCNC(=O)CNC(=O)c1nn(-c2ccc(OC)cc2)c(=O)c2ccccc12`, the B-score was 93 (active).
Turning to `OCCNCCCCOc1ccccc1F`, the B-score entry was “inactive”.
`NC(=O)c1cc2ccccc2o/c1=N/NC(=O)c1cccc(F)c1`: the B-score result was “inactive”.
For the compound `CCNS(=O)(=O)c1ccc(CCC(=O)N2CCN(c3ccc(OC)cc3)CC2)cc1`, the B-score entry was “inactive”.
Turning to `O=C1CCCc2c1nc(-c1cccc(Cl)c1)n2O`, the B-score entry is “inactive”.
`COc1ccc(NC(=O)CC2C(=O)NC3CCCCC3N2C(=O)c2ccc(F)cc2)cc1` (stereo unspecified): the B-score result was “inactive”.
For `S=C(Nc1ccc(Br)cc1)NC1CCN(Cc2ccccc2)CC1`, the B-score entry is “inactive”.
For `CC(=O)c1ccc(S(=O)(=O)Nc2ccc(-c3ccc4nncn4n3)cc2)cc1`, the B-score entry was “inactive”.
For `CNc1[nH]ncc1[N+](=O)[O-]`, the B-score entry is “inactive”.
For `CCC(=O)Nc1nnc(S(=O)(=O)N(CC(C)C)c2ccccc2)s1` the value was “inactive”; for `COc1cccc(NC(C)=[N+](C)CCNS(=O)(=O)c2ccc(Cl)cc2)c1`, “inactive”.
As for `CCN(CC(=O)Nc1ccc(S(=O)(=O)N2CCCC2)cc1)CC(=O)Nc1cccc(OC)c1`, the B-score result was “inactive”.
For `COc1cccc(/C=N/NC(=O)C(=O)N2CCCC2)c1` the value was “inactive”; for `CN(C)CCN(C(=O)C1CCCCC1)c1nc2cc3c(cc2s1)OCO3`, 66 (active).
Turning to `COc1ccc(N2CCN(C(=O)c3cccs3)CC2)cc1`, the B-score entry was “inactive”.
For `COC(=O)C1(C)CC1(c1ccccc1)c1ccccc1` (stereo unspecified) the value was “inactive”; for `COc1cc(CN2CCCC(C(=O)c3ccc(SC)cc3)C2)cc(Cl)c1O` (stereo unspecified), “inactive”; for `Cc1cc(N2CCN(c3ccc(F)cc3)CC2)n2ncnc2n1`, “inactive”.
On to `Clc1ccc(COn2c(-c3ccc(Cl)cc3Cl)nc3ncccc32)cc1`, for which the B-score is 80 (active).
`CCOc1ccccc1C1CC(c2ccccc2)Nc2nc(N)nn21` (stereo unspecified): the B-score entry is “inactive”.
Turning to `CC1(C)CC(=O)c2ccc(O)cc2O1`, the B-score entry was “inactive”.
On to `COc1ccc(C(=O)NC(=S)NNC(=O)CCc2ccccc2)cc1`, for which the B-score was 96 (active).
The same measure for `Cc1ccc(C23CC4CC(CC(C(=O)NCC(=O)O)(C4)C2)C3)cc1`: “inactive”; for `CC(C)(C)S(=O)(=O)c1ccccc1-c1noc(-c2ccccc2)c1C(N)=O`: “inactive”.
In the case of `CNC(=O)COC(=O)c1cc(-c2ccc(OC)cc2)nc2ccccc12`, the B-score result was “inactive”.
Regarding `COc1ccccc1N(CC(=O)N1CCCCC1)S(=O)(=O)c1ccccc1`, the B-score is 56 (active).
`COC(=O)CC1=NN(c2nc(C)cc(C)n2)C(=O)C1`: the B-score entry was “inactive”.
On to `COC(=O)C1CCCCN1C(=O)c1ccc(OC2CCN(C(C)=O)CC2)c(OC)c1` (stereo unspecified), for which the B-score entry was “inactive”.
With `O=C(Nc1ccc2ccccc2c1)/C(=C/c1cccc(Br)c1)NC(=O)c1ccco1`, the B-score result was “inactive”.
Turning to `CCOc1c2ccc(C(=O)NC3CCCc4ccccc43)cc2nn1CC` (stereo unspecified), the B-score entry is “inactive”.
Turning to `COc1cccc2cc(C(N)=O)/c(=N\NC(=O)c3ccccc3)oc12`, the B-score entry is “inactive”.
The same measure for `CC(=O)c1ccc(N2CCN(CC(O)c3ccccc3)CC2)cc1` (stereo unspecified): 63 (active); for `COc1ccc(N2C(=O)NC(NS(=O)(=O)c3ccc(Cl)cc3)(C(F)(F)F)C2=O)cc1` (stereo unspecified): “inactive”; for `C#CCOc1ccc(/C=C2/C(=O)ON=C2C)cc1OCC`: “inactive”.
Take `CCN(CC)c1ccc2cc(C(N)=O)/c(=N\NC(=O)c3ccncc3)oc2c1`: the B-score is 79 (active).
In the case of `O=C(NNC(=O)C(O)c1ccccc1)NC1CCCCC1` (stereo unspecified), the B-score result was “inactive”.
Consider `CCN1/C(=C\c2ccc3ccccc3[n+]2CC)Sc2cc(C)ccc21`, for which the B-score is 425 (active).
For `Cc1ccc(OCC(=O)NCCCNC(=O)c2ccco2)cc1C` the value was “inactive”.
For `Cc1ccc(CN2CCN(Cc3ccccc3-c3ccco3)CC2CCO)o1` (stereo unspecified) the value was “inactive”; for `Cc1[nH]c2ccccc2c1-c1ccc(Cl)nn1`, “inactive”.
Turning to `O=C(NNC(=S)NCc1ccccc1)c1ccc(OC(F)F)cc1`, the B-score result is “inactive”.
Consider `COc1cc(OC)c(-n2cc(-c3ccc(Cl)cc3)[nH]c2=O)cc1Cl`, for which the B-score is 63 (active).
For the compound `O=c1[nH]c2ccccc2s1`, the B-score entry is “inactive”.
For the compound `Cc1ccc(OCC(=O)NNC(=S)NCc2ccccc2)cc1`, the B-score entry was “inactive”.
`Cn1c(CCNS(=O)(=O)c2ccc(F)cc2)nnc1SCc1cccnc1`: the B-score result was “inactive”.
The same measure for `CCOc1ccc(N(CC(=O)NCCOc2ccccc2OC)S(=O)(=O)c2ccccc2)cc1`: “inactive”; for `CN1CCN(NC(=O)Nc2ccc(Br)cc2)CC1`: “inactive”.
For `CCC1(CC)Cc2ccccc2-c2nc(CCl)[nH]c(=O)c21`, the B-score result was “inactive”.
`C=C(C)CSc1nnc(-c2ccc(C)cc2)n1N`: the B-score result was “inactive”.
For the compound `O=C(CNS(=O)(=O)c1ccc(Br)s1)N1CCN(C(=O)c2ccco2)CC1`, the B-score result was “inactive”.
For `CC(C)C(=O)Nc1cccc(NC(=S)NC(=O)C(c2ccccc2)c2ccccc2)c1`, the B-score result was “inactive”.
For `CCOc1ccccc1-c1nc(CN2CCC(C(=O)N3CCOCC3)CC2)c(C)o1` the value was “inactive”; for `COc1ccc(C[C@H]2CN3C(=NC[C@H]3C)N2CCNC(=O)CCC2CCCCC2)cc1`, 78 (active); for `CSc1ccc(S(=O)(=O)N2CCC(C(=O)NCCc3ccccc3)CC2)cc1`, “inactive”.
For `COc1ccccc1N1CCN(c2nc(C)cc(=O)[nH]2)CC1` the value was “inactive”; for `O=C(C1=C[C@H](C2CC2)C[C@H](OCc2ccc(CO)cc2)O1)N1CCN(Cc2ccccc2)CC1`, “inactive”; for `CC(C)Oc1c(Br)cc(Br)cc1/C=N/NC(N)=S`, “inactive”.
Consider `CC(=O)NC1(c2ccc(F)cc2)CCN(C(=O)c2c(F)cccc2F)CC1`, for which the B-score result is “inactive”.
As for `c1ccc(-c2ccccc2OCCN2CCCCC2)cc1`, the B-score result was “inactive”.
For `Cc1cc(-c2ccc(C)c(S(=O)(=O)NC(C)Cc3ccco3)c2)on1` (stereo unspecified), the B-score result was “inactive”.
In the case of `CC(C)N1CCC(NC(=O)Nc2ccccc2)CC1`, the B-score result was “inactive”.
The same measure for `O=C1CCN(C(=O)Nc2ccccc2)N1`: “inactive”; for `CCCc1ccc(OCC(O)CN2CCN(CCO)CC2)cc1` (stereo unspecified): “inactive”.
For `OCCNCCOc1ccc(Cl)c(Cl)c1`, the B-score was 70 (active).
Consider `CC1CCCCN1S(=O)(=O)c1ccc(C(=O)Nc2nnc(-c3cccs3)o2)cc1` (stereo unspecified), for which the B-score was 74 (active).
For the compound `Cc1ccc(S(=O)(=O)NCCC(=O)NNC(=O)C2COc3ccccc3O2)cc1` (stereo unspecified), the B-score entry is “inactive”.
As for `COC(=O)N/N=C/c1c[n+]([O-])c2ccccc2[n+]1[O-]`, the B-score result was “inactive”.
In the case of `CN(C)C(CNC(=O)Cc1ccc([N+](=O)[O-])cc1)c1ccccc1` (stereo unspecified), the B-score is 179 (active).
As for `O=C(NNC(=S)NCc1ccco1)C(c1ccccc1)c1ccccc1`, the B-score entry was “inactive”.
For `COc1cccc(CN2CCNC(=O)C2CC(=O)N(C)CCc2ccccn2)c1` (stereo unspecified) the value was 132 (active).
Consider `COn1c(-c2ccc(Cl)cc2Cl)nc2ncccc21`, for which the B-score result is “inactive”.
For `CCCn1c(C2CCCN2c2nc(-c3ccc(OC)cc3)cs2)nc2ccccc21` (stereo unspecified) the value was 70 (active).
For `COc1ccc(NC(=O)c2cc([N+](=O)[O-])ccc2NC(=O)CNC2CCCCC2C)c(OC)c1` (stereo unspecified) the value was “inactive”.
`COc1ccc(CCN(C)C(=O)C2CCCN(Cc3ccc(OC)c(OC)c3)C2)cc1OC` (stereo unspecified): the B-score result was “inactive”.
The same measure for `CN(CCc1cn[nH]c1)C(=O)CC1C(=O)NCCN1Cc1cccc(Oc2ccccc2)c1` (stereo unspecified): “inactive”.
For the compound `COC(=O)c1sc(-c2ccc(C(C)(C)C)cc2)cc1NC(=O)/C=C/C(=O)O`, the B-score entry was “inactive”.
For the compound `O=C(c1c(F)cccc1Cl)N1CCN(c2ccccn2)CC1`, the B-score result was “inactive”.
In the case of `Clc1ccc(-c2cc(-c3ccccn3)on2)c(Cl)c1`, the B-score result was “inactive”.
In the case of `CC1CCCN(S(=O)(=O)c2ccc(C(=O)Nc3nnc(-c4ccncc4)o3)cc2)C1` (stereo unspecified), the B-score result was “inactive”.
As to `CCCc1nc2c(C)cc(-c3nc4ccccc4n3C)cc2n1Cc1ccc(-c2ccccc2C(=O)O)cc1`, the B-score was 95 (active).
In the case of `COc1cc(OC)cc(C(=O)N[C@H](C(=O)OCC(=O)NC(C)c2ccccc2)C(C)C)c1` (stereo partly specified), the B-score is 64 (active).
As for `COCCCNC(=O)CNC(=O)c1nn(-c2ccc(OC)cc2)c(=O)c2ccccc12`, the B-score result is “inactive”.
For `CC1(C)CC(CNCCC(c2ccc(F)cc2)c2ccco2)CCO1` (stereo unspecified) the value was “inactive”.
Take `Cc1ccc(C(=O)NNC(=O)C(C)Oc2ccc3ccccc3c2)o1` (stereo unspecified): the B-score entry was “inactive”.
For `Cc1ccc(C(=O)NCC(=O)OCC(=O)NC2CCCCCCC2)cc1` the value was “inactive”; for `CC(NC(=O)COC(=O)c1ccc(Cl)cc1O)c1ccc(F)cc1` (stereo unspecified), “inactive”.
For the compound `C=CCc1ccc(OCCOc2cccc(/C=N/n3cnnc3)c2)c(OC)c1`, the B-score entry was “inactive”.
For the compound `CCc1noc(C)c1C(=O)NNC(=O)c1ccc(F)cc1`, the B-score entry is “inactive”.
On to `CCOc1ccc(N(CC(=O)NCCc2ccc(OC)cc2)S(C)(=O)=O)cc1`, for which the B-score entry is “inactive”.
For `COCCN1C2=C(COC(C)(C)C2)C(=S)NC1c1ccccc1` (stereo unspecified), the B-score is 76 (active).
Regarding `COc1cccc(CNc2nc(C(F)(F)F)nc3ccccc23)c1`, the B-score entry was “inactive”.
Regarding `CC1(C)CC(N2CCN(C(c3ccccc3)c3ccccc3)CC2)=CC(=[N+]2CCCCC2)C1`, the B-score entry is “inactive”.
The same measure for `O=c1c2cc(Br)ccc2nc(-c2cccc(Cl)c2)n1O`: 121 (active); for `O=C(NCCc1ccccn1)c1ccc(COc2ccccc2)o1`: 120 (active).
For `O=c1[nH]c(CN2CCN(S(=O)(=O)c3ccc4c(c3)OCCO4)CC2)nc2sc3c(c12)CCCC3` the value was “inactive”; for `O=C(OCCN=C1NS(=O)(=O)c2ccccc21)c1cccc([N+](=O)[O-])c1`, “inactive”; for `C[C@]1(C(=O)NCCc2c[nH]c3ccccc23)C=C[C@@H](Cc2ccccc2)N1C(=O)c1ccccc1`, “inactive”.
